Data: ChEMBL document CHEMBL3259739, “Synthesis and structure-activity relationship of trisubstituted thiazoles as Cdc7 kinase inhibitors” (Eur J Med Chem, 2014)

Columns and labels:
[1] = target: Serine/threonine-protein kinase pim-1 (Homo sapiens, UniProt P11309); assay: Inhibition of PIM1 (unknown origin) at 1 uM relative to control; details: values are per cent of control
Method in brief: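 The supplementary panel puts Pim1 in the KinomeSCAN competitive binding format; compounds at 1 µM in duplicate; percent […] control.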

[2] = target: T1, Serine/threonine-protein kinase TBK1 (Homo sapiens) (UniProt Q9UHD2); assay: Inhibition of TBK1 (unknown origin) at 1 uM relative to control; details: values are per cent of control
T1 sequence (whole entry): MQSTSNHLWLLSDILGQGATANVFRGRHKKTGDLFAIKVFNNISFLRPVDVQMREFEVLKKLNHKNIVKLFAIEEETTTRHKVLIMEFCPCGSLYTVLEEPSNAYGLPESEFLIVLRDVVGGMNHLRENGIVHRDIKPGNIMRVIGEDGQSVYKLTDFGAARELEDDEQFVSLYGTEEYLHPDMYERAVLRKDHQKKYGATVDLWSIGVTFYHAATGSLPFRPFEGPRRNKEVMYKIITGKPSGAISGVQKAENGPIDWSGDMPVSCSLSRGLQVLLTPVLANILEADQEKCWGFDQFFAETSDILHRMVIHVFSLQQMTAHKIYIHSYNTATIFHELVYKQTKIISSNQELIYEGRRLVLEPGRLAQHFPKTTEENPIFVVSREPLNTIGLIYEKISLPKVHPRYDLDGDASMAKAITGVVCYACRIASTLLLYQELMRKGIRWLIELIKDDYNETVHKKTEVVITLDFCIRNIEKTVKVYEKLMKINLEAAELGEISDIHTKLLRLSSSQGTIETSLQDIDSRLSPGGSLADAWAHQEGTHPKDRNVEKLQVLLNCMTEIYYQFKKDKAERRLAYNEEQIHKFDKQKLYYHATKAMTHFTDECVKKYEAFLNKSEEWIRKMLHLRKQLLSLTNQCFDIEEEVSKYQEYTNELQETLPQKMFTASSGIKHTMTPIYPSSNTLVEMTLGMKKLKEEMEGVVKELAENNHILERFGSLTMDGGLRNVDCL
Method in brief: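 KinomeSCAN competitive binding panel of 100 kinases; compounds tested at 1 µM in duplicate; read-out is percent […] control.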

[3] = target: Ribosomal protein S6 kinase alpha-5 (Homo sapiens) (UniProt O75582); assay: Inhibition of RPS6KA5 (unknown origin) at 1 uM relative to control; details: values are per cent of control
[4] = target: T2, Cyclin-G-associated kinase (Homo sapiens) (UniProt O14976); assay: Inhibition of GAK (unknown origin) at 1 uM relative to control; values are per cent of control
T2 sequence (whole entry): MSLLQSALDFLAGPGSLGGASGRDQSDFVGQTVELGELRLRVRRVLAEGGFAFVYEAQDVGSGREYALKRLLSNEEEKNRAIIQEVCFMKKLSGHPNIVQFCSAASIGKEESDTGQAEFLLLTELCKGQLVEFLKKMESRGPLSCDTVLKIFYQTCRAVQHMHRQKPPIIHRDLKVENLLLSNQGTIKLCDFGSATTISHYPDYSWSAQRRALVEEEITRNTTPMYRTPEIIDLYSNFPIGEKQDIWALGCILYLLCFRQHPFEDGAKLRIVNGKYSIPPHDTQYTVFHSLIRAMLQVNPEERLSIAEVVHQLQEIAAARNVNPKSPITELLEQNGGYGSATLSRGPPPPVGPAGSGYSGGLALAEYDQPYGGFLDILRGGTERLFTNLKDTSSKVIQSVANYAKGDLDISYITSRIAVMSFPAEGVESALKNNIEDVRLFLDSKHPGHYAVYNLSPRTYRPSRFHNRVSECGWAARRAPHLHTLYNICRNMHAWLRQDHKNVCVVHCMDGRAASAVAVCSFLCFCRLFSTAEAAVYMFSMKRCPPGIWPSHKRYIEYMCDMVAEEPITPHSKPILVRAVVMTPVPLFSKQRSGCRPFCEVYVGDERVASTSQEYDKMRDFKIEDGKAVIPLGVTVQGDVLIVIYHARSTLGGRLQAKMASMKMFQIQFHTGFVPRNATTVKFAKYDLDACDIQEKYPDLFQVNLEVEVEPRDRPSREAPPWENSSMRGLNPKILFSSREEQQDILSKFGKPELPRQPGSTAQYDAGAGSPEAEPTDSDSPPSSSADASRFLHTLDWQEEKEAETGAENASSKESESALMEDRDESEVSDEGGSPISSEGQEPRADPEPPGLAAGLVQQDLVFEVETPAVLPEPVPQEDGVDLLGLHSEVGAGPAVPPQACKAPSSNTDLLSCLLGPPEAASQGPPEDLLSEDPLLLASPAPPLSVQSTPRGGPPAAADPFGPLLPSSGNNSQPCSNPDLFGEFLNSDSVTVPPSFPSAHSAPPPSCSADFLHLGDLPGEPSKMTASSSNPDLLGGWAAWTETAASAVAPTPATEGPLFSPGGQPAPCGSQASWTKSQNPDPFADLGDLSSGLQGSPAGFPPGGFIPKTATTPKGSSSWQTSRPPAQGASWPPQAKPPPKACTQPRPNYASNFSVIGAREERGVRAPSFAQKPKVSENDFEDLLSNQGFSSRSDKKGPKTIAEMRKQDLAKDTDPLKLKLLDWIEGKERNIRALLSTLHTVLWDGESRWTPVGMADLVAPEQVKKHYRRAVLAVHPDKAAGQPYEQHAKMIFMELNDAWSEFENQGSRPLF

[5] = target: T3, Interleukin-1 receptor-associated kinase 4 (Homo sapiens) (UniProt Q9NWZ3); assay: Inhibition of IRAK4 (unknown origin) at 1 uM relative to control; values are per cent of control
T3 sequence (whole entry): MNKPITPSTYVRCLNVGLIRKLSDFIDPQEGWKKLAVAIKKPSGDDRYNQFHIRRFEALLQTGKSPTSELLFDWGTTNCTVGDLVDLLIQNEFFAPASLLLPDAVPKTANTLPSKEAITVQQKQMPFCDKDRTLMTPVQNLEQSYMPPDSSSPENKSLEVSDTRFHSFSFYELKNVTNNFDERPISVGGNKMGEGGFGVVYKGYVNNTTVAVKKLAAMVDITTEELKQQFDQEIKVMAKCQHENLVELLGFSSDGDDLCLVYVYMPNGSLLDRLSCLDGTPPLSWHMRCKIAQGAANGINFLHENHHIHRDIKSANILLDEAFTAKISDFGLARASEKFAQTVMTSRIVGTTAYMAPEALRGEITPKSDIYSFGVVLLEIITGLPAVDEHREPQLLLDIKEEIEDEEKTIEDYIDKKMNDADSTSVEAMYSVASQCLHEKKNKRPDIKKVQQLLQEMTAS

[6] = target: LIM domain kinase 1 (Homo sapiens) (UniProt P53667); assay: Inhibition of LIMK1 (unknown origin) at 1 uM relative to control; values are per cent of control
[7] = target: Serine/threonine-protein kinase MARK1 (Homo sapiens) (UniProt Q9P0L2); assay: Inhibition of MARK1 (unknown origin) at 1 uM relative to control; values are per cent of control
Serine/threonine-protein kinase MARK1 (Homo sapiens), sequence (Q9P0L2 whole entry, looked up): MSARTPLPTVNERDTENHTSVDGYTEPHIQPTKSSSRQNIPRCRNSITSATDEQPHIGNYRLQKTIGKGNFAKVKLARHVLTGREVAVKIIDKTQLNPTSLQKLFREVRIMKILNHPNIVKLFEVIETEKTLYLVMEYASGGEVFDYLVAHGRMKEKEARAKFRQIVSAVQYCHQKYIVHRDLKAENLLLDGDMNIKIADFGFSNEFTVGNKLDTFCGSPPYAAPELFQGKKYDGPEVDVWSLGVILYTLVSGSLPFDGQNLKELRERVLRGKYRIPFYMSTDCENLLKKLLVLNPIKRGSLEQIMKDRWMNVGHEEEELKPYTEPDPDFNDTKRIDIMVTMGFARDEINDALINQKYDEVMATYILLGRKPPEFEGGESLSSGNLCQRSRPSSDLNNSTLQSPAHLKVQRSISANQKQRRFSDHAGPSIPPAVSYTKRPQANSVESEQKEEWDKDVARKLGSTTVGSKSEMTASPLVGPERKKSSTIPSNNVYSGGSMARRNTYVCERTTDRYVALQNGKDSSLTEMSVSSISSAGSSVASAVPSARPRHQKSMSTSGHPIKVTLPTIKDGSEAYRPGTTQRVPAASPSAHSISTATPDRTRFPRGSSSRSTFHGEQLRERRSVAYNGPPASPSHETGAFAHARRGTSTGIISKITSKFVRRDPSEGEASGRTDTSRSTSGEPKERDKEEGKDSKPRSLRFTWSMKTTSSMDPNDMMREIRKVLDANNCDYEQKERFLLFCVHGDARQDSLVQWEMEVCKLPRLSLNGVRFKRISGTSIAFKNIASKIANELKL

Ribosomal protein S6 kinase alpha-5 (Homo sapiens), sequence (O75582 whole entry, looked up): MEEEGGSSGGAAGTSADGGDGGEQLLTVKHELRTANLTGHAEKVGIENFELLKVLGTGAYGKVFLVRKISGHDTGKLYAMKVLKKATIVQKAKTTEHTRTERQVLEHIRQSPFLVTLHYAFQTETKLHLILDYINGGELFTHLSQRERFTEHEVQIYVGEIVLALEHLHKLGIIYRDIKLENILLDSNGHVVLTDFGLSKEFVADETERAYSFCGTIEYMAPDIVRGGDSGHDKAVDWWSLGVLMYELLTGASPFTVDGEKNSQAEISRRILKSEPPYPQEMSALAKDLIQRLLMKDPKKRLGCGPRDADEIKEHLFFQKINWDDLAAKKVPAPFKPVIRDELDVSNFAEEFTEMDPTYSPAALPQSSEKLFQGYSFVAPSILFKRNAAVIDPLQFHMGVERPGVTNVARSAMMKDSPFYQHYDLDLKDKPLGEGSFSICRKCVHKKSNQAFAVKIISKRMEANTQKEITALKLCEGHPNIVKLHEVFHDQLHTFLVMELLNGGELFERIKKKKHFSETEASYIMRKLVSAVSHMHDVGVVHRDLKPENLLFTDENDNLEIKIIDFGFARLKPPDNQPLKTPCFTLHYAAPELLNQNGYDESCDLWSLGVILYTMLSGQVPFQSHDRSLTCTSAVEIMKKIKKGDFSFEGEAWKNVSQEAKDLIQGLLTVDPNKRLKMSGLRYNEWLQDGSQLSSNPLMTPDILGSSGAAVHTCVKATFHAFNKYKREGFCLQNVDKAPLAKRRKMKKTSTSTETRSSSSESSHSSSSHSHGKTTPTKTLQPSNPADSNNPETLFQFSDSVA
Serine/threonine-protein kinase pim-1, sequence (P11309 whole entry, looked up): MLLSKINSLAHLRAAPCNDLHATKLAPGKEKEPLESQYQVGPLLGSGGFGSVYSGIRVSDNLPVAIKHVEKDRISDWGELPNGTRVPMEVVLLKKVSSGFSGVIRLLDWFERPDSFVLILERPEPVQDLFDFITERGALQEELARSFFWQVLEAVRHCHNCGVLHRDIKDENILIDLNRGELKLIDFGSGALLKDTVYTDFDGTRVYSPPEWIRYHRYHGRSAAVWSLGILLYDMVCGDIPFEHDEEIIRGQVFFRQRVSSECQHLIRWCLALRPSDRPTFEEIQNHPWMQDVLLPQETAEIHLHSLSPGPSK
LIM domain kinase 1 (Homo sapiens), sequence (P53667 whole entry, looked up, the tested form may be a part): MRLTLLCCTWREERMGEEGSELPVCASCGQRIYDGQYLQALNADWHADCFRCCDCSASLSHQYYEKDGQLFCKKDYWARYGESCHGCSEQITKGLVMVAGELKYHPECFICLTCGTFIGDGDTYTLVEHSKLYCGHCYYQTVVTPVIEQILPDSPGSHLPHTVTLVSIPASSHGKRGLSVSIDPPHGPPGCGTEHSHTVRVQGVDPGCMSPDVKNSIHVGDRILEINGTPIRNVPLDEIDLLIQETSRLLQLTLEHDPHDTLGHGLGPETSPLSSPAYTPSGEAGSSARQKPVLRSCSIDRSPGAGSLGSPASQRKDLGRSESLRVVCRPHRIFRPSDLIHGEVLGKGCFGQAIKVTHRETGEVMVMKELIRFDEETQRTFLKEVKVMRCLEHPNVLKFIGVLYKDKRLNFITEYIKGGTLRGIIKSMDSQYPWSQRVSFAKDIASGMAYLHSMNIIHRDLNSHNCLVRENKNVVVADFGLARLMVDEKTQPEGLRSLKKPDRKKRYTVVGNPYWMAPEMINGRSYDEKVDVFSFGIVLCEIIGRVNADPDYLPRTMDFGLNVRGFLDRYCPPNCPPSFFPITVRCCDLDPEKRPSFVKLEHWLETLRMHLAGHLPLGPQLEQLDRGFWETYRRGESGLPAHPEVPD

CCOC(=O)c1sc(-c2ccncc2)nc1O
residual binding, % of control [1]: 75%
residual binding, % of control [2]: 100%
residual binding, % of control [3]: 100%
residual activity [4]: 97%
residual activity [5]: 100%
residual activity [6]: 100%
residual activity [7]: 100%

COc1ccc(-c2nc(-c3ccnc(N)n3)sc2C(N)=O)c(Cl)c1
residual binding, % of control [1]: 99%
residual binding, % of control [2]: 100%
residual binding, % of control [3]: 100%
residual activity [4]: 88%
residual activity [5]: 100%
residual activity [6]: 78%
residual activity [7]: 100%

NC(=O)c1sc(-c2ccnc(N)n2)nc1-c1ccc(Cl)cc1Cl
residual binding, % of control [1]: 83%
residual binding, % of control [2]: 85%
residual binding, % of control [3]: 100%
residual activity [4]: 90%
residual activity [5]: 91%
residual activity [6]: 100%
residual activity [7]: 100%
